# From ChEMBL document CHEMBL1124204, “Thiophene systems. 9. Thienopyrimidinedione derivatives as potential antihypertensive agents” (1988)
# What was measured:
# Rattus norvegicus [1] = assay: Evaluated for blood pressure lowering activity in spontaneously hypertensive rats (maximum change of systolic blood pressure (SBP)) at a dose of 1.25 mg/kg; type: functional, Artery
# Outline: (§1)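 Adult male SHR, conscious, restrained in a chamber at 32 °C. SBP measured indirectly by tail cuff with a pneumatic pulse transducer. After baseline, groups of 4–6 received a single oral gavage dose or vehicle (0.5% methylcellulose). SBP was read at 0.5, 1, 2, 3 and 4 h, and the maximum SBP change ± SEM was reported against the vehicle effect.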
# Rattus norvegicus [2] = assay: Time to peak fall in systolic blood pressure in spontaneously hypertensive rats after oral administration of 1.25 mg/kg of the compound
# Rattus norvegicus [3] = assay: Evaluated for blood pressure lowering activity in spontaneously hypertensive rats (maximum change of systolic blood pressure (SBP)) at a dose of 10 mg/kg; type: functional, Artery; outline: as §1
# Rattus norvegicus [4] = assay: Time to peak fall in systolic blood pressure in spontaneously hypertensive rats after oral administration of 10 mg/kg of the compound
# Rattus norvegicus [5] = assay: Evaluated for blood pressure lowering activity in spontaneously hypertensive rats (maximum change of systolic blood pressure (SBP)) at a dose of 2.5 mg/kg; type: functional, Artery; outline: as §1
# Rattus norvegicus [6] = assay: Time to reach peak blood pressure lowering effect in spontaneously hypertensive rats after oral administration of 2.5 mg/kg of the compound
# Canis familiaris = assay: Intravenous dose required to produce a 20-fold rightward shift in the phenylephrine dose-response curve in the dog; type: functional, Canis lupus familiaris
# Outline: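 Mongrel dogs, anesthetized and bilaterally vagotomized. Mean arterial pressure was recorded via carotid cannula, and drug was given iv through the jugular vein. Phenylephrine dose–response curves were run before and after antagonist. The iv dose (μg/kg) producing a 20-fold rightward shift (DR20) was calculated; n = animals tested.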
# Rattus norvegicus [7] = assay: Intravenous dose required to produce a 50% inhibition of the phenylephrine pressor response in the spontaneously hypertensive rats; type: functional
# Outline: (§2)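 Adult male SHR, anesthetized and bilaterally vagotomized. A carotid artery was cannulated for mean arterial pressure and a jugular vein for iv dosing. Phenylephrine pressor responses were measured before and after antagonist. The iv dose (μg/kg) giving 50% inhibition of the pressor response (ED50) was reported with fiducial limits.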
# Rattus norvegicus [8] = organism: Rattus norvegicus; assay: Peroral dose required to produce a 50 mmHg drop in systolic blood pressure (SBP) in the spontaneously hypertensive rats; type: functional; settings: Artery, po
# Outline: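 Adult male SHR, conscious, tail-cuff indirect SBP at 32 °C. Groups of 4–6 were given single oral gavage doses of 0.5–20 mg/kg in 0.5% methylcellulose, with SBP followed over 4 h. The dose giving a 50 mmHg SBP fall (ED50SBP, mg/kg po) was calculated by regression analysis with 95% fiducial limits; n = animals tested.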
# Rattus norvegicus [9] = assay: Evaluated for blood pressure lowering activity in spontaneously hypertensive rats (maximum change of systolic blood pressure (SBP)) at a dose of 0.5 mg/kg; type: functional, Artery; outline: as §1
# Rattus norvegicus [10] = assay: Time to peak fall in systolic blood pressure in spontaneously hypertensive rats after oral administration of 0.5 mg/kg of the compound
# Rattus norvegicus [11] = assay: Evaluated for blood pressure lowering activity in the conscious spontaneously hypertensive rats (SHR) (time to peak (h)) at a dose of 2.5 mg/kg; type: functional
# Outline: (§3)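 Conscious adult male SHR in restrainers at 32 °C, with tail-cuff and pulse-transducer SBP recording. Groups of 4–6 got a single gavage dose in 0.5% methylcellulose or vehicle alone. SBP was sampled at 0.5, 1, 2, 3 and 4 h post-dose, and the time (h) at which the peak SBP change occurred was recorded.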
# Rattus norvegicus [12] = assay: Evaluated for blood pressure lowering activity in the conscious spontaneously hypertensive rats (SHR) (time to peak (h)) at a dose of 5 mg/kg; type: functional; outline: as §3
# Rattus norvegicus [13] = assay: Evaluated for blood pressure lowering activity in spontaneously hypertensive rats (maximum change of systolic blood pressure (SBP)) at a dose of 5 mg/kg; type: functional, Artery; outline: as §1
# Rattus norvegicus [14] = assay: Evaluated for blood pressure lowering activity in the conscious spontaneously hypertensive rats (SHR) (time to peak (h)) at a dose of 10 mg/kg; type: functional; outline: as §3
# Rattus norvegicus [15] = assay: Evaluated for blood pressure lowering activity in spontaneously hypertensive rats (maximum change of systolic blood pressure (SBP)) at a dose of 20 mg/kg; type: functional, Artery; outline: as §1
# Rattus norvegicus [16] = assay: Time to reach peak blood pressure lowering effect in spontaneously hypertensive rats after oral administration of 20 mg/kg of the compound
# Rattus norvegicus [17] = assay: Evaluated for blood pressure lowering activity in the conscious spontaneously hypertensive rats (SHR) (time to peak (h)) at a dose of 1.25 mg/kg; type: functional; outline: as §3
# Rattus norvegicus [18] = assay: Intravenous dose required to produce 50% inhibition of the phenylephrine pressor response in the spontaneously hypertensive rats; type: functional; outline: as §2
smiles,measurement,setting,value
COc1ccccc1N1CCN(CCn2c(=O)[nH]c3csc(C)c3c2=O)CC1.Cl,Delta SBP,Rattus norvegicus [1],-66 mmHg
same,Time,Rattus norvegicus [2],1 h
COc1ccccc1N1CCN(CCn2c(=O)[nH]c3scc(C)c3c2=O)CC1.Cl.O,Delta SBP,Rattus norvegicus [3],-56 mmHg
same,Time,Rattus norvegicus [4],0.5 h
CCOc1ccccc1N1CCN(CCn2c(=O)[nH]c3cscc3c2=O)CC1.Cl,Delta SBP,Rattus norvegicus [5],-79 mmHg
same,Time,Rattus norvegicus [6],2 h
Cl.O=c1[nH]c2cscc2c(=O)n1CCN1CCN(c2ccc(F)cc2)CC1,Delta SBP,Rattus norvegicus [3],-68 mmHg
same,Time,Rattus norvegicus [4],0.5 h
Cl.O=c1[nH]c2cscc2c(=O)n1CCN1CCN(c2ccccc2)CC1,Delta SBP,Rattus norvegicus [3],-76 mmHg
same,Time,Rattus norvegicus [4],0.5 h
COc1ccccc1N1CCN(CCn2c(=O)[nH]c3cscc3c2=O)CC1.Cl,DR20,Canis familiaris,3 µg/kg
same,ED50,Rattus norvegicus [7],1.7 µg/kg
same,ED50,Rattus norvegicus [8],0.21 mg/kg
same,Delta SBP,Rattus norvegicus [9],-83 mmHg
same,Time,Rattus norvegicus [10],0.5 h
COc1ccccc1N1CCN(CCn2c(=O)[nH]c3sccc3c2=O)CC1,DR20,Canis familiaris,20 µg/kg
same,ED50,Rattus norvegicus [7],15.4 µg/kg
same,ED50,Rattus norvegicus [8],1 mg/kg
same,Delta SBP,Rattus norvegicus [1],-50 mmHg
same,Time,Rattus norvegicus [2],0.5 h
COc1ccccc1N1CCN(CCn2c(=O)c3sccc3n(C(=O)C(C)(C)C)c2=O)CC1,Time,Rattus norvegicus [11],0.5 h
same,Delta SBP,Rattus norvegicus [5],-62 mmHg
COc1ccccc1N1CCN(CCn2c(=O)c3cscc3n(C(=O)C(C)(C)C)c2=O)CC1,Time,Rattus norvegicus [12],0.5 h
same,Delta SBP,Rattus norvegicus [13],-69 mmHg
COc1ccccc1N1CCN(CCCn2c(=O)[nH]c3sccc3c2=O)CC1,Time,Rattus norvegicus [14],0.5 h
same,Delta SBP,Rattus norvegicus [3],-68 mmHg
COc1ccccc1N1CCN(CCCn2c(=O)[nH]c3ccsc3c2=O)CC1,Delta SBP,Rattus norvegicus [3],-43 mmHg
same,Time,Rattus norvegicus [4],0.5 h
COc1ccccc1N1CCN(CCn2c(=O)c3sccc3n(C)c2=O)CC1,Delta SBP,Rattus norvegicus [1],-56 mmHg
same,Time,Rattus norvegicus [2],0.5 h
COc1ccccc1N1CCN(CCn2c(=O)c3cscc3n(C(=O)C(C)C)c2=O)CC1,Time,Rattus norvegicus [12],0.5 h
same,Delta SBP,Rattus norvegicus [13],-53 mmHg
C#CCn1c(=O)n(CCN2CCN(c3ccccc3OC)CC2)c(=O)c2cscc21,Time,Rattus norvegicus [14],1 h
same,Delta SBP,Rattus norvegicus [3],-52 mmHg
COc1ccc(N2CCN(CCn3c(=O)[nH]c4sccc4c3=O)CC2)cc1,Delta SBP,Rattus norvegicus [3],-40 mmHg
same,Time,Rattus norvegicus [4],0.5 h
O=c1[nH]c2cscc2c(=O)n1CCN1CCN(c2ccc(Cl)cc2)CC1,Delta SBP,Rattus norvegicus [3],-56 mmHg
same,Time,Rattus norvegicus [4],0.5 h
COc1ccccc1N1CCN(CCn2c(=O)[nH]c3sc(C)c(C)c3c2=O)CC1,Delta SBP,Rattus norvegicus [15],-50 mmHg
same,Time,Rattus norvegicus [16],1 h
Cc1ccccc1N1CCN(CCn2c(=O)[nH]c3cscc3c2=O)CC1,Delta SBP,Rattus norvegicus [1],-36 mmHg
same,Time,Rattus norvegicus [2],0.5 h
CCOC(=O)CCCn1c(=O)n(CCN2CCN(c3ccccc3OC)CC2)c(=O)c2cscc21,Delta SBP,Rattus norvegicus [3],-87 mmHg
same,Time,Rattus norvegicus [4],0.5 h
C=CCn1c(=O)n(CCN2CCN(c3ccccc3OC)CC2)c(=O)c2cscc21,Delta SBP,Rattus norvegicus [3],-50 mmHg
same,Time,Rattus norvegicus [4],1 h
O=c1[nH]c2sccc2c(=O)n1CCN1CCN(c2ccccc2Cl)CC1,Delta SBP,Rattus norvegicus [3],-43 mmHg
same,Time,Rattus norvegicus [4],2 h
COc1cccc(N2CCN(CCn3c(=O)[nH]c4cscc4c3=O)CC2)c1,Delta SBP,Rattus norvegicus [15],-52 mmHg
same,Time,Rattus norvegicus [16],0.5 h
CCCCCCCCn1c(=O)n(CCN2CCN(c3ccccc3OC)CC2)c(=O)c2cscc21,Time,Rattus norvegicus [14],2 h
same,Delta SBP,Rattus norvegicus [3],-54 mmHg
CCOC(=O)CCCCn1c(=O)n(CCN2CCN(c3ccccc3OC)CC2)c(=O)c2sccc21,Delta SBP,Rattus norvegicus [5],-30 mmHg
same,Time,Rattus norvegicus [6],0.5 h
Cc1ccccc1N1CCN(CCn2c(=O)[nH]c3ccsc3c2=O)CC1,Delta SBP,Rattus norvegicus [1],-33 mmHg
same,Time,Rattus norvegicus [2],1 h
COc1ccc(C(=O)n2c(=O)n(CCN3CCN(c4ccccc4OC)CC3)c(=O)c3cscc32)cc1,Time,Rattus norvegicus [11],2 h
same,Delta SBP,Rattus norvegicus [5],-59 mmHg
CCCCCC(=O)n1c(=O)n(CCN2CCN(c3ccccc3OC)CC2)c(=O)c2cscc21,Time,Rattus norvegicus [12],0.5 h
same,Delta SBP,Rattus norvegicus [13],-42 mmHg
COc1ccccc1N1CCN(CCn2c(=O)c3cscc3n(C(=O)c3ccccc3)c2=O)CC1,Time,Rattus norvegicus [12],1 h
same,Delta SBP,Rattus norvegicus [13],-68 mmHg
COC(=O)CCn1c(=O)n(CCN2CCN(c3ccccc3OC)CC2)c(=O)c2cscc21,Delta SBP,Rattus norvegicus [3],-55 mmHg
same,Time,Rattus norvegicus [4],1 h
COc1ccc(N2CCN(CCn3c(=O)[nH]c4cscc4c3=O)CC2)cc1,Delta SBP,Rattus norvegicus [3],-51 mmHg
same,Time,Rattus norvegicus [4],0.5 h
COc1ccccc1N1CCN(CCn2c(=O)c3cscc3n(C(C)=O)c2=O)CC1,Time,Rattus norvegicus [11],0.5 h
same,Delta SBP,Rattus norvegicus [5],-44 mmHg
CCOC(=O)n1c(=O)n(CCN2CCN(c3ccccc3OC)CC2)c(=O)c2sccc21,Time,Rattus norvegicus [11],0.5 h
same,Delta SBP,Rattus norvegicus [5],-30 mmHg
COc1ccccc1N1CCN(CCn2c(=O)c3sccc3n(C(C)=O)c2=O)CC1,Time,Rattus norvegicus [12],0.5 h
same,Delta SBP,Rattus norvegicus [13],-58 mmHg
O=c1[nH]c2sccc2c(=O)n1CCN1CCN(c2ccccc2)CC1,Delta SBP,Rattus norvegicus [3],-45 mmHg
same,Time,Rattus norvegicus [4],1 h
COc1ccccc1N1CCN(CCn2c(=O)[nH]c3c(Cl)scc3c2=O)CC1,Delta SBP,Rattus norvegicus [5],-75 mmHg
same,Time,Rattus norvegicus [6],0.5 h
COc1ccccc1N1CCN(CCn2c(=O)c3cscc3n(C(=O)c3ccc(Cl)cc3)c2=O)CC1,Time,Rattus norvegicus [12],1 h
same,Delta SBP,Rattus norvegicus [13],-14 mmHg
COc1ccccc1N1CCN(CCn2c(=O)[nH]c3ccccc3c2=O)CC1,DR20,Canis familiaris,10 µg/kg
same,ED50,Rattus norvegicus [7],3.3 µg/kg
same,ED50,Rattus norvegicus [8],0.54 mg/kg
same,Time,Rattus norvegicus [17],0.5 h
same,Delta SBP,Rattus norvegicus [1],-54 mmHg
COc1ccccc1N1CCN(CCn2c(=O)c3ccsc3n(C)c2=O)CC1,Delta SBP,Rattus norvegicus [1],-28 mmHg
same,Time,Rattus norvegicus [2],0.5 h
COc1ccccc1N1CCN(CCn2c(=O)[nH]c3ccsc3c2=O)CC1,DR20,Canis familiaris,4 µg/kg
same,ED50,Rattus norvegicus [7],2.1 µg/kg
same,ED50,Rattus norvegicus [8],0.19 mg/kg
same,Delta SBP,Rattus norvegicus [1],-74 mmHg
same,Time,Rattus norvegicus [2],0.5 h
COc1ccc(N2CCN(CCn3c(=O)[nH]c4ccsc4c3=O)CC2)cc1,Delta SBP,Rattus norvegicus [3],-68 mmHg
same,Time,Rattus norvegicus [4],1 h
COc1cccc(N2CCN(CCn3c(=O)[nH]c4ccsc4c3=O)CC2)c1,Delta SBP,Rattus norvegicus [5],-28 mmHg
same,Time,Rattus norvegicus [6],1 h
O=c1[nH]c2cscc2c(=O)n1CCN1CCN(c2cccc(Cl)c2)CC1,Time,Rattus norvegicus [14],2 h
same,Delta SBP,Rattus norvegicus [3],-20 mmHg
COc1ccccc1N1CCN(CCCn2c(=O)[nH]c3cscc3c2=O)CC1,Delta SBP,Rattus norvegicus [3],-38 mmHg
same,Time,Rattus norvegicus [4],1 h
O=c1[nH]c2cscc2c(=O)n1CCN1CCN(c2ccccc2Cl)CC1,Delta SBP,Rattus norvegicus [1],-51 mmHg
same,Time,Rattus norvegicus [2],0.5 h
O=c1[nH]c2ccsc2c(=O)n1CCN1CCN(c2ccccc2Cl)CC1,Delta SBP,Rattus norvegicus [1],-30 mmHg
same,Time,Rattus norvegicus [2],0.5 h
COc1ccccc1N1CCN(CCn2c(=O)c3cscc3n(C)c2=O)CC1,Delta SBP,Rattus norvegicus [1],-67 mmHg
same,Time,Rattus norvegicus [2],0.5 h
O=c1[nH]c2ccsc2c(=O)n1CCN1CCN(c2ccccc2)CC1,Delta SBP,Rattus norvegicus [3],-48 mmHg
same,Time,Rattus norvegicus [4],0.5 h
COc1ccccc1N1CCN(CCn2c(=O)[nH]c3sc(Cl)cc3c2=O)CC1,Delta SBP,Rattus norvegicus [1],-25 mmHg
same,Time,Rattus norvegicus [2],0.5 h
CCCCn1c(=O)n(CCN2CCN(c3ccccc3OC)CC2)c(=O)c2sccc21,Delta SBP,Rattus norvegicus [1],-28 mmHg
same,Time,Rattus norvegicus [2],0.5 h
Cc1ccccc1N1CCN(CCn2c(=O)[nH]c3sccc3c2=O)CC1,Delta SBP,Rattus norvegicus [3],-70 mmHg
same,Time,Rattus norvegicus [4],0.5 h
COc1cc2nc(N3CCN(C(=O)c4ccco4)CC3)nc(N)c2cc1OC [PRAZOSIN],DR20,Canis familiaris,300 µg/kg
same,ED50,Rattus norvegicus [18],0.0104 mg/kg
same,ED50,Rattus norvegicus [8],0.22 mg/kg
same,Time,Rattus norvegicus [17],0.5 h
same,Delta SBP,Rattus norvegicus [1],-60 mmHg
